# Measured values pooled from the literature.
# Protocols differ between the studies behind these lines.
# Target: Proto-oncogene tyrosine-protein kinase ROS (ROS1, Homo sapiens, UniProt P08922)
Structure (SMILES),observed,mode,method,tested at,endpoint,result
O=C(Nc1cnn(-c2csc(C(=O)NC3COC3)c2)c1)Nc1c(F)cccc1Cl,enzyme activity,inhibitor,,5 µM,remaining activity,85.5%
Cc1c[nH]c2nccc(Oc3c(F)cc(Nc4cc(Cl)nc(N)n4)cc3F)c12,cell-free assay,,competition with immobilised ligand,0.1 µM,remaining binding,96%
Cc1ccc(Nc2nccc(N(C)c3ccc4c(C)n(C)nc4c3)n2)cc1S(N)(=O)=O,enzyme activity,inhibitor,,0.3 µM,inhibition,3%
Cc1c(NC(=O)c2cc(C(N)=O)nc3cc(F)ccc23)c(C(F)(F)F)nn1Cc1ccc(C#N)cc1,cell-free assay,,competition with immobilised ligand,1 µM,remaining binding,99%
Cc1cc(NC(=O)c2cccc3cc(-c4cccc5[nH]nc(N)c45)ccc23)ccc1F,enzyme activity,inhibitor,,0.1 µM,activity vs control,111%
N#Cc1ccc(Nc2ccc3[nH]c(=O)[nH]c3c2)c(Cl)c1,cell-free assay,,competition with immobilised ligand,1 µM,remaining binding,100%
CC(C)(O)[C@H]1CC[C@H](Nc2ccc3ncc(-c4cccc(C(F)(F)F)c4)n3n2)CC1,enzyme activity,inhibitor,,1 µM,remaining activity,25.1%
CNCc1ccc(-c2cc(-c3nc(-c4ccc(S(=O)(=O)C(C)C)cc4)cnc3N)on2)cc1,enzyme activity,inhibitor,,2 µM,inhibition,4%
COc1cc2c(N3CCN(C(=O)Nc4ccc(OC(C)C)cc4)CC3)ncnc2cc1OCCCN1CCCCC1,cell-free assay,,,0.5 µM,remaining signal,90.1%
COc1cc2ncnc(Nc3ccc(Oc4ccccc4)c(C)c3C)c2cc1OC,enzyme activity,inhibitor,,1 µM,inhibition,-2%
O=C1NC(=O)c2cc(Nc3ccc(F)cc3)c(Nc3ccc(F)cc3)cc21,cell-free assay,,,0.5 µM,remaining signal,92%
CCN(CC)c1ccc(C2=NNC(=O)CC2C)cc1[N+](=O)[O-] (stereo not drawn),enzyme activity,inhibitor,,10 µM,remaining activity,106%
CCC(=O)N[C@H]1CC[C@@H](C(=O)N(C)c2ccc(-c3nc4ccccc4o3)cc2)C1,cell-free assay,,competition with immobilised ligand,1 µM,remaining binding,93%
C=CC(=O)Nc1cc(Nc2nccc(Nc3cc(Cl)c(F)cc3C(C)(C)O)n2)c(OC)cc1N1CC[C@@H](N(C)C)C1,enzyme activity,inhibitor,,1 µM,inhibition,51%
CNC(=O)c1cc(Oc2ccc(NC(=O)Nc3ccc(Cl)c(C(F)(F)F)c3)cc2)ccn1,cell-free assay,,,0.5 µM,remaining signal,95.7%
CC(C)(C)c1nc2c(s1)c1nc(N)ncc1c1ccc(NS(=O)(=O)c3c(F)cccc3F)c(F)c12,enzyme activity,inhibitor,radiometric,1 µM,remaining activity,109%
CCCS(=O)(=O)Nc1ccc(F)c(C(=O)c2c[nH]c3ncc(-c4ccc(Cl)cc4)cc23)c1F,enzyme activity,inhibitor,,1 µM,inhibition,< 10%
CC(=O)c1c(NS(C)(=O)=O)c2cc(-c3ccc(Cl)cc3)c(-c3ccc(Cl)cc3Cl)nc2n(C)c1=O,cell-free assay,,competition with immobilised ligand,1 µM,remaining binding,100%
Cc1ccc(NC(=O)c2ccc(C)c(C(F)(F)F)c2)cc1C#Cc1nn(C2CCC(O)CC2)c2ncnc(N)c12 (stereo not drawn),cell-free assay,,,10 µM,remaining signal,82%
CNC(=O)c1cc2c(Oc3ccc(NC(=O)C4(C(=O)Nc5ccc(F)cc5)CC4)cc3)ccnc2cc1OC,enzyme activity,inhibitor,radiometric,1 µM,inhibition,89%
CCOCCn1cc(C(=O)Nc2ccc(-n3nc(-c4cccnc4)cc3C(F)(F)F)cn2)ccc1=O,cell-free assay,,competition with immobilised ligand,1 µM,remaining binding,100%
Cc1cnc(NC2CCOCC2)nc1-n1cnc(C(=O)NC(CN)c2cc(F)cc(Cl)c2)c1 (stereo not drawn),enzyme activity,inhibitor,radiometric,1 µM,remaining activity,103%
CCCOc1ccc([C@@H]2[C@@H](C(=O)O)[C@H](c3ccc4c(c3)OCO4)CN2CC(=O)Nc2c(CC)cccc2CC)cc1,cell-free assay,,competition with immobilised ligand,1 µM,remaining binding,90%
CCN(CC)CCNC(=O)c1c(C)[nH]c(/C=C2\C(=O)Nc3ccc(F)cc32)c1C,enzyme activity,inhibitor,,0.3 µM,inhibition,4%
N#CCCc1ccc2c(c1)-c1[nH]c3ccc([N+](=O)[O-])cc3c1CC(=O)N2,cell-free assay,,,0.5 µM,remaining signal,71%
CCOc1cc(-c2nncn2C)ccc1Nc1ncc2cc(C)nc(NCC(C)(C)C)c2n1,enzyme activity,inhibitor,FRET,1 µM,inhibition,31%
CC(=O)N1CCC(c2ccc(C(=O)NC3=NCCN3)cc2C(F)(F)F)CC1,cell-free assay,,competition with immobilised ligand,1 µM,remaining binding,99%
